B1: tRNA (parent)
chain: GUUCCGUUGGCGUAAUGGUAACGCGUCUCCCUCCUAAGGAGAAGACUGCGGGUUCGAGUCCCGUACGGAACG

Fewer inactive variants are shown than the library holds. Some results are limits rather than exact numbers.

This is an account of results in the RNAGym collection of RNA variant scans (doi:10.1126/science.aae0568).

Variants of B1 are the subject of the data set. The experiment in a line: yeast fitness relative to wild type (ratio to wild type); higher = fitter; tRNA-Arg(CCU), competitive growth, 37 C, YPD. In outline: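 A pool of Saccharomyces cerevisiae strains, each with a tRNA-Arg(CCU) gene variant at the native genomic locus, was competed in YPD at 37°C for 24 hours across six parallel replicates. The variants had been chemically synthesised at a 3% per-site mutation rate over 69 sites, and gene amplicons before and after competition were read by 100-nucleotide paired-end sequencing. Darwinian fitness relative to wild type rested on changes in genotype frequencies. Genotypes required ≥ 100 starting reads, and estimates < 0.5 were set to 0.5.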
Take C22U G38A: the yeast fitness turned out to be 0.748. Take C22G G58U: the yeast fitness worked out at 1.05. Turning to G23A A36C U47C G48C, the yeast fitness is ≤ 0.5. The same measure for G23A C24U C61U: 0.64; for C22U U28C C34U A40C U64A: 0.762; for C22G U28A G67C: ≤ 0.5. As for C22U G50U G63A, the figure is ≤ 0.5; as for C22U G25C U28C A36G G51A, ≤ 0.5. As for C22U, the figure is 0.908. Take C22U A37C: the yeast fitness amounted to 0.593. The same measure for C22U A37U: 0.694; for C22G G58C C61A A69U: ≤ 0.5; for C22G C34G A43U C49A: ≤ 0.5.

Take C22G U26C C33U A37U A40C: the yeast fitness is ≤ 0.5.

Turning to G23A C29G G52C, the yeast fitness was ≤ 0.5.

Regarding C22U A37C A40G G52A U53A, the yeast fitness is ≤ 0.5.

Regarding G23A C27U, the yeast fitness stood at 0.706. For the variant C22G U28A C31G C55A, the yeast fitness is ≤ 0.5. In the case of C22U G38A G68A, the yeast fitness was 0.584.

In the case of C22U G25A C55U C66U, the yeast fitness is ≤ 0.5. As for G23A A36U G39C C66U, the figure is ≤ 0.5. C22G U26A C30A A42U: the yeast fitness is 0.692. The same measure for C22U U53A: 0.673. Regarding C22U U53G, the yeast fitness was ≤ 0.5. The same measure for C22G G25C C61G: 0.659. The same measure for C22G U28A A37C A42C C46A: ≤ 0.5; for C22G G25A: 0.993; for C22G G25C: 0.977.

As to G23A A42G A45U G63C U64C A65G, the yeast fitness was ≤ 0.5. The same measure for C22G C34G A70C: 0.608; for C22U C33U G51A: ≤ 0.5. As for C22G G38A U47C, the yeast fitness is ≤ 0.5. As to C22U A37U U53G, the yeast fitness is ≤ 0.5. Turning to C22G G23A C46U A57G, the yeast fitness is ≤ 0.5. For the variant C22U C31U U47G, the yeast fitness was ≤ 0.5. For the variant C22U C60U, the yeast fitness came to 0.723. G23A C29U C30A G67A: the yeast fitness was ≤ 0.5. As for C22G G39C A43U G44A U47C G58C, the figure is ≤ 0.5; as for C22G G23C, 0.779. In the case of C22G G23U, the yeast fitness came out at 0.73. As for C22U G25A U54C A65U, the yeast fitness stood at 0.555. As to C22U U53C G68C, the yeast fitness was ≤ 0.5.

With C22U G58C A69G, the yeast fitness came to 0.602. As for C22U A40G C61U A70U, the figure is 0.547; as for C22G C34G U35A A36U C55U, ≤ 0.5; as for C22U A36C U54C A57U, ≤ 0.5. On to C22G C49G U64G A65G A70U, for which the yeast fitness was ≤ 0.5. For C22U A70G, the yeast fitness is 0.784. As for C22G C55A C60A, the figure is ≤ 0.5; as for C22U A42G U54C C55G A70U, ≤ 0.5; as for C22U C24U C33G, 0.502.

In the case of G23A C30U, the yeast fitness was 0.68. Regarding C22U C55G, the yeast fitness is 0.578.

Take C22U C55U: the yeast fitness turned out to be 0.686. On to C22G G25A U53C, for which the yeast fitness was ≤ 0.5. The same measure for C22G G50C C55G: ≤ 0.5. As for G23A C24U, the figure is 0.94; as for C22U G48C, 0.863. The same measure for C22U U32C G51A C61G: ≤ 0.5; for G23A A42G C61U: ≤ 0.5; for C22U U32A C46G G52C C62U: ≤ 0.5. G23A A43C G44A A65G: the yeast fitness was 0.637. Consider C22U U35A G67U, for which the yeast fitness is ≤ 0.5. The same measure for C22G U64C: 0.856. The same measure for C22U G23C C55U C60G: 0.54. Take C22U U32G C34U G38U A40G C55G A70U: the yeast fitness is ≤ 0.5. As to C22U U35C A37C, the yeast fitness is ≤ 0.5. Take C22G G67C A69C: the yeast fitness was ≤ 0.5.

As for C22U C24A C27U, the yeast fitness is ≤ 0.5. Regarding G23A A70G, the yeast fitness came out at 0.689. Turning to G23A A70U, the yeast fitness is 0.854. Take C22G C49A G56C G58C C60G: the yeast fitness came out at 0.605. For G23A C29U C31U A42G, the yeast fitness is ≤ 0.5. As for G23A C29U C30A A42U U53A, the figure is ≤ 0.5; as for C22U U64A, 0.837; as for C22U C31G A43U, 0.612. As for C22U A37U G58A A69C, the figure is ≤ 0.5. The same measure for C22U G48A C55U: 0.599. As for C22U A65U A70U, the yeast fitness stood at 0.628. Regarding C22G U32C A69U, the yeast fitness worked out at 0.705. Turning to C22U A36C, the yeast fitness was found to be 0.616.

As for C22U A36U, the yeast fitness came out at 0.591.

As to C22U G38C A65U C66U, the yeast fitness stood at 0.547. As for G23A, the figure is 0.741; as for C22G U59A A69G, ≤ 0.5; as for C22U G25A C31A, 0.728.

On to C22U C60G U64G, for which the yeast fitness was ≤ 0.5. As for C22G C62U G68C, the figure is ≤ 0.5.

For C22G U32C A37G, the yeast fitness was 0.559.

On to C22U G67C, for which the yeast fitness amounted to 0.822.

Consider C22G G52C C66U G68A, for which the yeast fitness is ≤ 0.5. The same measure for G23A C30A U54C C55U: ≤ 0.5; for C22G U28A C31G: ≤ 0.5. The same measure for C22U G25C C33U A37U: ≤ 0.5. The same measure for C22U C24A A42U C49U C61U: ≤ 0.5. In the case of C22U G58C A65C, the yeast fitness is ≤ 0.5. In the case of C22G U47A G67A, the yeast fitness is ≤ 0.5. As for C22U C66U A69C, the figure is 0.593.

For G23A C30U C62A, the yeast fitness is 0.561. As for C22U C29A U47C G68A A69C, the yeast fitness was ≤ 0.5.

Take C22G U35A: the yeast fitness is 0.614. The same measure for C22G U35G: 0.62; for C22G U59A C66A: 0.554; for C22G U28A C31G A45G C55A G68C: ≤ 0.5. As for C22G C46G, the figure is 0.974; as for C22G C46A, 1.03; as for C22G C34U C60U C62U A70C, ≤ 0.5. As for C22U A43G, the figure is 0.835; as for C22U A43U, 0.788; as for C22U U32G C34U A40G G58A C66U, ≤ 0.5. Take C22U C34G G39A C66U: the yeast fitness is ≤ 0.5.

On to G23A A42U C61G U64A, for which the yeast fitness is ≤ 0.5. Regarding C22U U28C C49A, the yeast fitness was ≤ 0.5.

As to C22U C27G, the yeast fitness turned out to be 0.721.

For C22U C27U, the yeast fitness was 0.713. On to C22U C31G G67C, for which the yeast fitness is 0.653.

Consider C22U G23A G56A, for which the yeast fitness was ≤ 0.5. On to C22G C60G C62U, for which the yeast fitness was ≤ 0.5. The same measure for C22U C30G G51C G56U: ≤ 0.5. As for C22G G39A A42U A57C, the figure is ≤ 0.5; as for C22G G39C G50C, ≤ 0.5; as for C22U C29A A36G A45U, ≤ 0.5. The same measure for C22G G41C A65U: ≤ 0.5; for C22U A36U C62G G63A: ≤ 0.5; for G23A C30U C55A G63A: ≤ 0.5.

Consider C22U G25A G50A A69U, for which the yeast fitness was ≤ 0.5.

For the variant C22U U28A C33G G58A C66U, the yeast fitness was ≤ 0.5.

As for C22U C46G A65G, the yeast fitness is ≤ 0.5. In the case of C22U C62U A65C, the yeast fitness stood at 0.691.

As to C22U C24U G58C A65C, the yeast fitness is ≤ 0.5. The same measure for C22U G41C: 0.698; for C22U G23A A70C: ≤ 0.5; for C22G G41A G50U C62A G63C: ≤ 0.5. Regarding C22U U32C G48C A57G G68C, the yeast fitness is ≤ 0.5.

In the case of C22U C31G A43U C60A, the yeast fitness was ≤ 0.5. As for G23A C30U A37C A57C, the figure is ≤ 0.5; as for C22G C60G C66A, ≤ 0.5; as for C22U C31G C49U A65G, ≤ 0.5.

Turning to G23A C27U C34U A45C A70U, the yeast fitness turned out to be 0.57. The same measure for C22U G39A C49G: ≤ 0.5; for C22U C24G U35C G56C U64A: ≤ 0.5; for C22U C30U U47A: ≤ 0.5. On to C22U G39C G48C, for which the yeast fitness came out at 0.516. The same measure for C22U C29U G41A C55U C61A: ≤ 0.5. As for C22U A45C G50A G67C A69C, the yeast fitness is ≤ 0.5. As for C22U C27A C46A, the figure is 0.66; as for C22U U28C C29G C33A C62U G63A U64A, ≤ 0.5; as for G23A A36U A40C G52A C61G, 0.639. For the variant C22U C49G, the yeast fitness is 0.87. For the variant C22G C46A G48A A57U C60A, the yeast fitness amounted to 0.576. As to C22U A37G A45U, the yeast fitness came out at 0.547.

C22G G67A: the yeast fitness turned out to be 0.819. As for C22U C30U A37G G48C C55G, the figure is ≤ 0.5; as for C22U C60U A70U, 0.678. As for C22U C30U A37G C66U, the figure is ≤ 0.5; as for C22U C29U G39A G41A, ≤ 0.5; as for C22U U32A C46G G52C, ≤ 0.5. The same measure for C22U C46G C55A C66A: 0.564. Take G23A C27U A37U C60U C61A: the yeast fitness was ≤ 0.5. Regarding C22U C55U A65G, the yeast fitness is ≤ 0.5. For the variant C22U G38C G48A, the yeast fitness was ≤ 0.5. As to C22U C27A G58A, the yeast fitness is 0.568. As for C22U A37U C49A C62U, the figure is 0.598; as for C22U A37C G52C C62U, ≤ 0.5. As for C22U C30U C33U A45C A65C, the figure is ≤ 0.5; as for C22U U64C C66U, 0.7; as for C22G U47C U53G, 0.551.
